Assays:
[1] = target: T1, Adenosine receptor A1 (Homo sapiens, UniProt P30542); assay: Displacement of [3H]DPCPX from adenosine A1 receptor in human brain cortical membranes; format: cell membranes
T1 sequence (P30542 whole entry): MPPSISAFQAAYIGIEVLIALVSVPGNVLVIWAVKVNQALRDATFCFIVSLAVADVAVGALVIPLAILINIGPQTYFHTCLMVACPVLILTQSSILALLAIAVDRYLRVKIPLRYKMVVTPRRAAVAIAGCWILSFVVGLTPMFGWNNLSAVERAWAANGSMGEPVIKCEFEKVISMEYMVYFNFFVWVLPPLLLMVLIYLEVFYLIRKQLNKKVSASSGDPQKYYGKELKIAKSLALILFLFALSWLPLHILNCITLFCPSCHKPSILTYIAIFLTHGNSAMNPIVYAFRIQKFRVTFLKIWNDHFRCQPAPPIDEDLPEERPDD
Outline: (§1)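 Cortical membranes (0.05–0.1 mg protein) incubated in triplicate at 25 °C for 120 min with about 0.5 nM [3H]-DPCPX (89 Ci/mmol). Buffer: 50 mM Tris/HCl pH 7.7, 1 mM EDTA, 2 mM MgCl2. Nonspecific binding with 10 μM (R)-PIA; GF/C filtration.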

[2] = target: T2, Adenosine receptor A1 (Bos taurus, UniProt P28190); assay: Binding affinity against adenosine A1 receptor in bovine cortical membranes using [3H]CHA as radioligand; format: cell membranes
T2 sequence (P28190 whole entry): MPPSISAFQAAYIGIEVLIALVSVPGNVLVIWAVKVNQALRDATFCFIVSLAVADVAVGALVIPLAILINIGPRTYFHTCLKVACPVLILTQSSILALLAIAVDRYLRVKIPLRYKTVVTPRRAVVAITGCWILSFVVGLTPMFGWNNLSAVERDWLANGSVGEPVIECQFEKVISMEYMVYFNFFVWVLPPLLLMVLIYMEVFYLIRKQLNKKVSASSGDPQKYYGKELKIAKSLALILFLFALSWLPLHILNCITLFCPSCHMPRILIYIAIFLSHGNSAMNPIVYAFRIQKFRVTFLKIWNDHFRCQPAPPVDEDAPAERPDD
Outline: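 Bovine cortical membranes; [3H]-CHA at 39 Ci/mmol. Compounds dissolved in DMSO, with solvent blanks run. At least six concentrations spanning 3 orders of magnitude.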

[3] = target: T2, Adenosine receptor A1; assay: Displacement of [3H]DPCPX from adenosine A1 receptor in bovine brain cortical membranes; format: cell membranes; outline: as §1
[4] = target: T1, Adenosine receptor A1; assay: Binding affinity against adenosine A1 receptor in human cortical membranes using [3H]CHA as radioligand; format: cell membranes
[5] = target: Adenosine receptor A2a (Homo sapiens, UniProt P29274); assay: Binding affinity against adenosine A2 receptor in human striatal membranes using [3H]CGS-21680 as radioligand; format: cell membranes, Striatum, Membrane
Adenosine receptor A2a, sequence (P29274 whole entry): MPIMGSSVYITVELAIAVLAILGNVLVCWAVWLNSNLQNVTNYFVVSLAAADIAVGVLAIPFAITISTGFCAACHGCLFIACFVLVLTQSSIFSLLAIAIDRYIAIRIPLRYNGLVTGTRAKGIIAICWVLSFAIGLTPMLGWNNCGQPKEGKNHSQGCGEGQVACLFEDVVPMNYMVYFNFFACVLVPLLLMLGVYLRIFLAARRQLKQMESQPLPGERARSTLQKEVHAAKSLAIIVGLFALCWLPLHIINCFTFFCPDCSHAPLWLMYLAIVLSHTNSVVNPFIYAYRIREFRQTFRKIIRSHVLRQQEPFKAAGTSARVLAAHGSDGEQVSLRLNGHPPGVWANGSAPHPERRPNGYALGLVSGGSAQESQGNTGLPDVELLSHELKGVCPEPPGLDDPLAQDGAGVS

[6] = Ratio of binding affinity against bovine adenosine A1 to that of A2 receptor
[7] = target: Adenosine receptor A2a (Bos taurus); assay: Binding affinity against adenosine A2 receptor in bovine striatal membranes using [3H]-CGS-21,680 as radioligand

Ki [2] [µM]	Ki [4] [µM]	Ki [5] [µM]	SMILES	other results
0.001	2	–	CC(=O)Nc1ccc(-c2cc(O)c3ccc(C)nc3n2)cc1	Ki [1]: 1.46 µM; Ki [3]: 0.00167 µM
–	> 10	–	Cn1c(=O)ccc2c(O)cc(-c3ccccc3)nc21	–
0.048	1.5	–	CCCc1cc(O)c2ccc(C)nc2n1	Ki [1]: 1.45 µM; Ki [3]: 0.0615 µM
–	1.4	2.7	Oc1cc(-c2ccccc2)nc2nc(F)ccc12	Ratio [6]: 41
–	> 10	–	Cc1ccc2c(Cl)cc(-c3ccccc3)nc2n1	Ratio [6]: > 10
–	2	–	Cc1ccc2c(S)cc(-c3ccccc3)nc2n1	–
0.07	2.2	–	Oc1cc(-c2ccccc2)nc2nc(NC3CCCCC3)ccc12	–
–	4	–	Cc1ccc2c(O)cc(-c3cccc(N)c3)nc2n1	–
–	> 10	–	Oc1cc(-c2ccccc2)nc2nc(Oc3ccccc3)ccc12	–
–	2	–	Cc1ccc2c(N)cc(-c3ccccc3)nc2n1	–
0.00056	0.98	–	CN(C)c1ccc2c(O)cc(-c3ccccc3)nc2n1	Ki [1]: 1.37 µM; Ki [3]: 0.00602 µM
–	0.49	0.04	Cc1ccc2c(O)cc(-c3ccccc3F)nc2n1	Ratio [6]: 43
4.7	> 10	–	CCOc1cc(-c2ccccc2)nc2c1ccc(=O)n2CC	–
> 10	> 10	> 10	Cc1cc(O)c2ccc(=O)[nH]c2n1	Ki [7]: > 10 µM
0.015	2.2	–	Cc1ccc2c(O)cc(-c3cccc([N+](=O)[O-])c3)nc2n1	–
–	> 10	–	Cc1ccc2c(N3CCNCC3)cc(-c3ccccc3)nc2n1	–
7	> 10	1.8	Cc1ccc2c(O)ccnc2n1	Ki [7]: > 10 µM; Ratio [6]: > 1.4
–	> 10	–	COc1cc(-c2ccccc2)nc2nc(C)ccc12	–
–	0.3	–	Oc1cc(-c2ccccc2)nc2nc(Cl)ccc12	Ki [1]: 0.67 µM; Ki [3]: 0.00162 µM
0.0068	0.91	0.11	Cc1ccc2c(O)cc(-c3ccc(N)cc3)nc2n1	Ki [7]: 0.5 µM; Ratio [6]: 73
–	> 10	–	CCn1c(-c2ccccc2)cc(=O)c2ccc(C)nc21	–
–	0.56	–	Cc1ccc2c(NC3CCCCC3)cc(-c3ccccc3)nc2n1	Ki [1]: 0.448 µM; Ki [3]: 0.039 µM
0.05	1	–	CCOc1cc(-c2ccccc2)nc2nc(Br)ccc12	–
–	2.6	1.5	CCOc1ccc2c(O)cc(-c3ccccc3)nc2n1	Ratio [6]: > 1920
0.38	> 10	0.21	CSc1cc(-c2ccccc2)nc2nc(C)ccc12	Ki [7]: > 10 µM; Ratio [6]: > 26

Ki [2] [µM]	Ki [4] [µM]	Ki [5] [µM]	SMILES	other results
–	1.3	–	Oc1cc(-c2ccccc2)nc2ncccc12	–
> 10	> 10	–	CCOC(=O)CCN1CCN(c2ccc3c(O)cc(-c4ccccc4)nc3n2)CC1	–
0.16	> 10	> 10	Oc1cc(-c2ccccc2)nc2nc(N3CCOCC3)ccc12	Ki [7]: > 10 µM; Ratio [6]: > 63
0.00025	–	–	CCCn1c(=O)c2[nH]c(C3CCCC3)nc2n(CCC)c1=O [1,3-DIPROPYL-8-CYCLOPENTYLXANTHINE [DPCPX]]	–
–	> 10	–	Cc1ccc2ccc(-c3ccccc3)nc2n1	–
–	0.36	–	Oc1cc(-c2ccccc2)nc2nc(Br)ccc12	Ki [1]: 0.336 µM; Ki [3]: 0.0016 µM
0.357	–	–	Nc1nc2c(cnn2CCc2ccccc2)c2nc(-c3ccco3)nn12 [SCH-58261]	–
–	2	–	COc1ccc2c(O)cc(-c3ccccc3)nc2n1	–
> 10	> 10	> 10	Cc1ccc2c(N)ccnc2n1	Ki [7]: > 10 µM
–	3.4	–	Nc1ccc2c(O)cc(-c3ccccc3)nc2n1	–
–	> 10	–	Cc1ccc2c(N(C)C)cc(-c3ccccc3)nc2n1	–
0.0072	7.5	> 10	Oc1cc(-c2ccccc2)nc2nc(N3CCCCC3)ccc12	Ki [7]: > 10 µM; Ratio [6]: > 1390
–	> 10	–	Cc1ccc2c(N=[N+]=[N-])cc(-c3ccccc3)nc2n1	–
0.048	0.93	1.4	CCOc1ccc2c(=O)cc(-c3ccccc3)n(CC)c2n1	Ki [7]: > 10 µM; Ratio [6]: 208
> 10	> 10	> 10	Oc1cc(-c2ccccc2)nc2nc(N3CCNCC3)ccc12	Ki [7]: > 10 µM
–	0.43	0.55	Cc1ccc2c(O)cc(-c3ccccc3)nc2n1	Ratio [6]: 87
–	3.1	–	Cc1ccc2c(O)cc(-c3ccc([N+](=O)[O-])cc3)nc2n1	–
–	3.9	–	Cc1ccc2c(O)cc(-c3ccc(F)cc3)nc2n1	–
–	> 10	–	Cc1ccc2c(NN)cc(-c3ccccc3)nc2n1	–
–	> 10	–	COc1cc(-c2ccccc2)nc2c1ccc(=O)n2C	–
–	> 10	–	O=c1ccc2c(O)cc(-c3ccccc3)nc2[nH]1	Ki [1]: > 10 µM
–	8.8	–	Cc1ccc2c(Oc3ccccc3)cc(-c3ccccc3)nc2n1	–
> 10	> 10	7.5	Cc1cc(O)c2ccc(N)nc2n1	Ki [1]: > 10 µM; Ki [3]: > 10 µM
0.29	> 10	> 10	CCOc1ccc2c(OCC)cc(-c3ccccc3)nc2n1	Ki [7]: > 10 µM; Ratio [6]: > 34
0.21	4.1	–	CCCc1cc(O)c2ccc(N)nc2n1	–

From ChEMBL document CHEMBL1149169 (J Med Chem, 2004)
